TAAR1 antag = human TAAR1 antagonists, primary screen, Fluo-8 calcium fluorescence, CHO RD-HGA16 cells | Trace amine-associated receptor 1 (Homo sapiens), Q96RJ0 | antagonist | AID 624466, 2012 | 1.5% of 360,000 active | inhibition, % at 3 µM;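 active means inhibition above a per-plate cutoff, the mean inhibition of test compounds on that plate plus 3 SD, cut at about 49% in these data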;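 further: 0% = DMSO plus EC80 beta-PEA response and 100% = DMSO alone without agonist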
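Test system: CHO RD-HGA16 cells bearing hTAAR1 | Reagent: β-PEA, EC80 | Compound dosing: 3 µM, single point | Schedule: Dye loading 75 min at 37 °C, then 30 min room temperature | Signal: Calcium fluorescence with Fluo-8 | Evaluation: Percent inhibition of PEA-evoked calcium signal, max/basal emission ratio | Control set: DMSO-only wells and EC80 β-PEA-stimulated wells | Repeats: Singlicate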
CHO parental Ca = ATP-evoked calcium signal inhibitors, parental CHO, primary screen, counter-screen for OX1R antagonist project, cell-based, fluorescence, Fluo-8 calcium dye; inhibition, % at 5.6 µM; AID 463079, 2010; 0.63% of 330,000 active; parental CHO-K1, ATP-induced calcium, Fluo-8 fluorescence;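 active means inhibition above that plate's mean sample inhibition plus 3 SD, cut at about 26% in these data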;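 further: 0% = ATP-challenged DMSO wells and 100% = DMSO wells without ATP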
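Material: parental CHO cells / Compound: single nominal dose of 5.6 µM per compound / Signal: Fluo-8 fluorescence / Replicates: singlicate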
OX1R antag-1 = antagonists of human orexin 1 receptor (OX1R) | OX1R-expressing cells, FRET antagonist read-out | inhibition, % at 6.6 µM | Orexin/Hypocretin receptor type 1 (Homo sapiens), O43613 | AID 485270, 2010 | 1.8% of 330,000 active; in the data active means inhibition mostly above about 38%, no sharp cut-off; inactive means mostly below about 40%;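 further: 0% = agonist challenge alone and 100% = reference antagonist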
Target sequence (O43613 whole entry, looked up): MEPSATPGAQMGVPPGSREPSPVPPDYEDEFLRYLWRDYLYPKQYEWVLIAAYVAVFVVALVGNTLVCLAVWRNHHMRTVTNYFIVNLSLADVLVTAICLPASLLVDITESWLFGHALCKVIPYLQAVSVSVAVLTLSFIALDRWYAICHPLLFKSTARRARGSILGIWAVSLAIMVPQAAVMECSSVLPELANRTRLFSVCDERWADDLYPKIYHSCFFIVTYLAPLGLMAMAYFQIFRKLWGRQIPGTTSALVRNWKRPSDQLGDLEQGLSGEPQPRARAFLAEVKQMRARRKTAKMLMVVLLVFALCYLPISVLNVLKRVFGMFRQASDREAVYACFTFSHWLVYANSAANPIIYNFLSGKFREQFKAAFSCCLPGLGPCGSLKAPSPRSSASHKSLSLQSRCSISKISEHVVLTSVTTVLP
TAAR1 ag = human TAAR1 agonists, primary screen, Fluo-8 calcium fluorescence, CHO RD-HGA16 cells; Trace amine-associated receptor 1 (Homo sapiens), Q96RJ0; 0.99% of 360,000 active; activation, % at 3 µM; vehicle wells 0%, saturating PEA agonist 100%;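 active means activation above the mean activation of all test compounds in the run plus 3 SD, cut at about 38% in these data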
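Repeats: no replicates (n 1) | Material: CHO-derived RD-HGA16 cells with stable Gα16 and human TAAR1 | Technique: Kinetic Fluo-8 calcium fluorescence | Schedule: 17-24 h seeding, 75 min 37 °C dye, 30 min RT | Evaluation: % activation from peak over basal fluorescence ratio, DMSO-to-PEA scaled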
GPR7 antagonist = GPR7 receptor antagonists, primary screen, cell-based, fluorescence, single concentration; Neuropeptides B/W receptor type 1 (Homo sapiens), P48145; GPR7-expressing cells, fluorescence antagonist assay; inhibition, % at 4.4 µM; 1.1% of 290,000 active; AID 1861, 2009; in the data active means inhibition above about 16%, passing the limit was not always enough;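 further: cells stimulated with the agonist NPW; 0% = agonist with vehicle and 100% = vehicle without agonist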
OX1R antag-2 = OX1R (HCRTR1) antagonists, primary screen, fluorescence, CHO/OX1R cells, Fluo-8 calcium, orexin A. Orexin/Hypocretin receptor type 1 (Homo sapiens), O43613. Fluo-8 calcium fluorescence. inhibition, % at 5 µM. 0.43% of 330,000 active;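 active means inhibition above its plate's threshold, mean inhibition of all tested compounds on the plate plus 3 SD, cut at about 37% in these data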;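 further: 0% = orexin A challenge wells and 100% = SB-334867-A antagonist wells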
OX1R Ca confirm = OX1R (HCRTR1) antagonists, confirmation, fluorescence, CHO/OX1R cells, Fluo-8 calcium, orexin A. inhibition, % at 5 µM. shares compounds with OX1R antag-2. orexin A calcium Fluo-8 fluorescence. 38% of 1,100 active; in the data active means inhibition above about 29%;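 further: 0% = agonist challenge alone and 100% = reference antagonist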
CHO Ca counter = ATP-evoked calcium inhibition in parental CHO, counter-screen for OX1R antagonist project, cell-based, fluorescence, CHO-K1, triplicate; AID 492965, 2010; 9.3% of 1,100 active; inhibition, % at 5.6 µM; shares compounds with OX1R antag-2; ATP-induced calcium, Fluo-8 fluorescence;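 active means inhibition above a per-plate limit, the mean inhibition of that plate's test compounds plus 3 SD, cut at about 25% in these data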;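 further: 0% = ATP challenge with DMSO and 100% = DMSO without ATP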
OX1R HTRF confirm = OX1R (HCRTR1) antagonists, confirmation, cell-based, HTRF; shares compounds with OX1R antag-1; OX1R-expressing cells, HTRF antagonist assay; inhibition, % at 6.6 µM; 49% of 1,800 active; in the data active means inhibition above about 55%;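 further: CHO cells expressing OX1R stimulated with orexin A at about EC80; 0% = agonist challenge alone and 100% = reference antagonist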
CHO-K1 HTRF cnt = signal inhibition in parental CHO-K1 cells, counter-screen for OX1R antagonist project, cell-based, HTRF; shares compounds with OX1R antag-1; HTRF counterscreen; inhibition, % at 6.6 µM; 48% of 1,800 active; AID 493232, 2011; in the data active means inhibition above about 17%;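 further: 0% = agonist challenge with vehicle and 100% = vehicle alone without agonist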
An asterisk follows results filed as active. A selection: hits, their analogues and other compounds. The true share with any hit is near 4.6%.

`C(=N\n1cnnc1)/c1ccc(OCc2ccccc2)cc1` gave TAAR1 antag 27, CHO parental Ca 1, OX1R antag-1 6, TAAR1 ag 13, GPR7 antagonist 0 and OX1R antag-2 -7.
Screening Cn1c(=O)c(C(=O)NNC(=O)c2ccc(Br)cc2)c(O)c2ccccc21 returned TAAR1 antag 5, CHO parental Ca 19, OX1R antag-1 7, TAAR1 ag 6, GPR7 antagonist -6, OX1R antag-2 27, OX1R Ca confirm 8 and CHO Ca counter 16.
`CCOc1cc(C(=S)N2CCOCC2)cc(Br)c1OS(=O)(=O)c1ccccc1` gave TAAR1 antag -3, CHO parental Ca -16, OX1R antag-1 47*, TAAR1 ag 3, GPR7 antagonist -5, OX1R antag-2 28, OX1R Ca confirm 52*, CHO Ca counter 6, OX1R HTRF confirm 62* and CHO-K1 HTRF cnt 12.
CC(=C/c1ccccc1)/C=C1/SC(N2CCOCC2)=NC1=O was read as TAAR1 antag 35, CHO parental Ca -5, OX1R antag-1 108*, TAAR1 ag 6, GPR7 antagonist -2, OX1R antag-2 85*, OX1R Ca confirm 80*, CHO Ca counter 3, OX1R HTRF confirm 101* and CHO-K1 HTRF cnt -2.
O=C(Nc1ccccc1)[C@@H]1CCCN1S(=O)(=O)c1ccc(Cl)cc1 was read as TAAR1 antag -13, CHO parental Ca -15, OX1R antag-1 62*, TAAR1 ag 3, OX1R antag-2 45*, OX1R Ca confirm 39*, CHO Ca counter -12, OX1R HTRF confirm 78* and CHO-K1 HTRF cnt 8.
`Cc1ccc(NC(=O)c2ccc3ccccc3n2)nc1` gave TAAR1 antag -20, CHO parental Ca -19, OX1R antag-1 87*, TAAR1 ag 3, GPR7 antagonist -4, OX1R antag-2 39, OX1R Ca confirm 38*, CHO Ca counter -12, OX1R HTRF confirm 97* and CHO-K1 HTRF cnt -3.
For Cc1cc(SCC(=O)c2ccc3c(c2)OCO3)nc2ccccc12 the results were TAAR1 antag -4, CHO parental Ca -21, OX1R antag-1 59*, TAAR1 ag 6, GPR7 antagonist 7, OX1R antag-2 36, OX1R Ca confirm 11, CHO Ca counter -9, OX1R HTRF confirm 87* and CHO-K1 HTRF cnt -2.
For CC1CC(C)CN(C(=O)CNC(=O)c2sc3ccccc3c2Cl)C1 (configuration not stated) the results were TAAR1 antag -3, CHO parental Ca -26, OX1R antag-1 70*, TAAR1 ag 0, OX1R antag-2 55*, OX1R Ca confirm 27, CHO Ca counter -11, OX1R HTRF confirm 83* and CHO-K1 HTRF cnt 8.
Screening CC(=O)c1ccc(OCc2cc(C(=O)N(C)CCOc3ccc(C)cc3)no2)cc1 returned TAAR1 antag 9, CHO parental Ca -1, OX1R antag-1 11, TAAR1 ag 3, GPR7 antagonist 3, OX1R antag-2 27, OX1R Ca confirm 0 and CHO Ca counter -2.
